# Results taken from ChEMBL document CHEMBL4425120, “N1-Azinylsulfonyl-1H-indoles: 5-HT6 Receptor Antagonists with Procognitive and Antidepressant-Like Properties” (ACS Med Chem Lett, 2016).
# Active and inactive are the calls of the source. The calls are words filed in the database; no cut-off is given here.
# Tests used:
# [1] = target: T1, 5-hydroxytryptamine receptor 6 (Homo sapiens, UniProt P50406); test: Displacement of [3H]-LSD from human 5-HT6 receptor expressed in HEK293 cells by microbeta liquid scintillation counting; type: cell-based
# Procedure, shortened: (§1)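 Ki values reported as the mean of two independent radioligand binding experiments.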
# Homo sapiens [2] = species on record: Homo sapiens; test: Selectivity ratio of Ki for human 5-HT2A receptor expressed in HEK293 cells to Ki for human 5-HT6 receptor expressed in HEK293 cells; type: cell-based
# Homo sapiens [3] = species on record: Homo sapiens; test: Selectivity ratio of Ki for human D2L receptor expressed in HEK293 cells to Ki for human 5-HT6 receptor expressed in HEK293 cells; type: cell-based
# Homo sapiens [4] = species on record: Homo sapiens; test: Selectivity ratio of Ki for human 5-HT1A receptor expressed in HEK293 cells to Ki for human 5-HT6 receptor expressed in HEK293 cells; type: cell-based
# Homo sapiens [5] = species on record: Homo sapiens; test: Selectivity ratio of Ki for human 5-HT7B receptor expressed in HEK293 cells to Ki for human 5-HT6 receptor expressed in HEK293 cells; type: cell-based
# D(2) dopamine receptor = D(2) dopamine receptor (Homo sapiens, UniProt P14416); test: Displacement of [3H]-Raclopride from human D2L receptor expressed in HEK293 cells by microbeta liquid scintillation counting; type: cell-based; procedure, shortened: as §1
# [6] = target: T2, 5-hydroxytryptamine receptor 1A (Homo sapiens, UniProt P08908); test: Displacement of [3H]-8-OH-DPAT from human 5-HT1A receptor expressed in HEK293 cells by microbeta liquid scintillation counting; type: cell-based; procedure, shortened: as §1
# T2 sequence (P08908 whole entry): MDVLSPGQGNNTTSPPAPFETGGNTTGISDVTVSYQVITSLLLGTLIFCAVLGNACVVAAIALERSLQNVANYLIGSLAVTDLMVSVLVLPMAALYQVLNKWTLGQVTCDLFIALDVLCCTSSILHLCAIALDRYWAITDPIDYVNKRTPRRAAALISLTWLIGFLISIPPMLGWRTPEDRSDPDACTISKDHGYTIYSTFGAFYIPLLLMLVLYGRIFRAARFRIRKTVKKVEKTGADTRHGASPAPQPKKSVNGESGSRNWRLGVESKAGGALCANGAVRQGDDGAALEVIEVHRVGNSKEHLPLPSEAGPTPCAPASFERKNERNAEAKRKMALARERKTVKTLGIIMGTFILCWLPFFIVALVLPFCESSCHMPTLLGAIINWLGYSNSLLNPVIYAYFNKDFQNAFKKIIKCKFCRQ
# [7] = target: 5-hydroxytryptamine receptor 7 (Homo sapiens, UniProt P34969); test: Displacement of [3H]-5-CT from human 5-HT7B receptor expressed in HEK293 cells by microbeta liquid scintillation counting; type: cell-based; procedure, shortened: as §1
# [8] = target: 5-hydroxytryptamine receptor 2A (Homo sapiens, UniProt P28223); test: Displacement of [3H]-Ketanserin from human 5-HT2A receptor expressed in HEK293 cells by microbeta liquid scintillation counting; type: cell-based; procedure, shortened: as §1
# [9] = target: 5-hydroxytryptamine receptor 6 (Rattus norvegicus, UniProt P31388); test: Displacement of [3H]Lu AE60157 from rat brain 5-HT6 receptor
# Rattus norvegicus [10] = test: Antidepressant activity in Sprague-Dawley rat assessed as reduction in immobility time at 3 mg/kg, ip adminstered 60 mins prior to testing measured for 5 mins by forced swimming test; type: functional, organism-based
# Procedure, shortened: (§2)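 Modified forced swim test in rats, compounds given i.p.; immobility and climbing times scored against a vehicle-treated group; N = 7–8 animals per group; mean ± SEM.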
# Rattus norvegicus [11] = test: Antianxietic activity in ip dosed Wistar rat assessed as increase in number of shocks accepted measured for 5 mins by Vogel conflict drinking test; type: functional; conditions: read-out: MED
# Rattus norvegicus [12] = test: Cognitive enhancing effect in Sprague-Dawley rat assessed as reversal of PCP induced memory deficit at 0.3 to 1 mg/kg, ip administered 1 hour and 15 mins before familiarization phase by novel object recognition test; type: functional, organism-based
# Procedure, shortened: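 Novel object recognition in rats with PCP-induced memory deficit; compounds given i.p.; groups compared with vehicle and with PCP; N = 7–12 animals per group; mean ± SEM.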
# [13] = Toxicity in Sprague-Dawley rat assessed as effect on locomotory activity at 0.3 to 3 mg/kg, ip measured for 5 mins by open field test; type: organism-based; conditions: in vivo
# Rattus norvegicus [14] = test: Antidepressant activity in Sprague-Dawley rat assessed as increase in climbing time at 3 mg/kg, ip adminstered 60 mins prior to testing measured for 5 mins by forced swimming test; type: functional, organism-based; procedure, shortened: as §2
# Rattus norvegicus [15] = test: Antianxietic activity in ip dosed Wistar rat assessed as increase in number of licks accepted measured for 5 mins by Vogel conflict drinking test; type: functional; conditions: read-out: MED
# [16] = target: T1, 5-hydroxytryptamine receptor 6; test: Inhibition of 5-HT6 receptor (unknown origin)
# 5-hydroxytryptamine receptor 2A, sequence (P28223 whole entry): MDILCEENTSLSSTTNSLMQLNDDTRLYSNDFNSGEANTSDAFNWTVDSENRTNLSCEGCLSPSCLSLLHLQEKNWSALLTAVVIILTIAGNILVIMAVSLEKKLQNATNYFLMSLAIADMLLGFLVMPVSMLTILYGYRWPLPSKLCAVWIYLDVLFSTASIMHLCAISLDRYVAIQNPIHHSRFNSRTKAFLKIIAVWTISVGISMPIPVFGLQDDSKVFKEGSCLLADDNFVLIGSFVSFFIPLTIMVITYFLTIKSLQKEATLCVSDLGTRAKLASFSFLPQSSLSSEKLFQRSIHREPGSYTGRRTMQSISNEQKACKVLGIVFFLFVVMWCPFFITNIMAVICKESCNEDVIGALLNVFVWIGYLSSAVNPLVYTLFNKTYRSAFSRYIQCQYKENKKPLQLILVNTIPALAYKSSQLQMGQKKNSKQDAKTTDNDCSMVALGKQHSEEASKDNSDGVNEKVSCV
# D(2) dopamine receptor, sequence (P14416 whole entry): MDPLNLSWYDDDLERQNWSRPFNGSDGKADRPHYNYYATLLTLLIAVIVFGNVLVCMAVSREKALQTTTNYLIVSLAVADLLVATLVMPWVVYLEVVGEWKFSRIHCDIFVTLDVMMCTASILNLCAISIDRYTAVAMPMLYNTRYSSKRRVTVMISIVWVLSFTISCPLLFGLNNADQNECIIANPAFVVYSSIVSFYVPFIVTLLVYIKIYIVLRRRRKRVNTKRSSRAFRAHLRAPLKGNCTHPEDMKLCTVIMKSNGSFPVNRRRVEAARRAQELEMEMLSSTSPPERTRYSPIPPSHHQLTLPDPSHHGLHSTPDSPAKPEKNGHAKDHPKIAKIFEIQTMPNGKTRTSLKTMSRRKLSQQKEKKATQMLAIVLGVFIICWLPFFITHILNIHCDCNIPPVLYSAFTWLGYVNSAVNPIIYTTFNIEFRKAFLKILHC
# T1 sequence (P50406 whole entry): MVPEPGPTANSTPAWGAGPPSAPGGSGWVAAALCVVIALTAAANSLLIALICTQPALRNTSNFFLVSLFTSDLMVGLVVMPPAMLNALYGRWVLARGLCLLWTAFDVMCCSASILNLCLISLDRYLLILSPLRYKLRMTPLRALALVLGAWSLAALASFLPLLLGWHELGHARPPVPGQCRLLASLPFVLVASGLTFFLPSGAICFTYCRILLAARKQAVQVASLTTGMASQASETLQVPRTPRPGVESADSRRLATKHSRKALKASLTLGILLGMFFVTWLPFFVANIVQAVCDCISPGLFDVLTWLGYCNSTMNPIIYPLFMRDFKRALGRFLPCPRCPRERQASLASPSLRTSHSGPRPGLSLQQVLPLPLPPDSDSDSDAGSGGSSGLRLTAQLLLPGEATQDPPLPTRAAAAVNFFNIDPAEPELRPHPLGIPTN
# 5-hydroxytryptamine receptor 7, sequence (P34969 whole entry): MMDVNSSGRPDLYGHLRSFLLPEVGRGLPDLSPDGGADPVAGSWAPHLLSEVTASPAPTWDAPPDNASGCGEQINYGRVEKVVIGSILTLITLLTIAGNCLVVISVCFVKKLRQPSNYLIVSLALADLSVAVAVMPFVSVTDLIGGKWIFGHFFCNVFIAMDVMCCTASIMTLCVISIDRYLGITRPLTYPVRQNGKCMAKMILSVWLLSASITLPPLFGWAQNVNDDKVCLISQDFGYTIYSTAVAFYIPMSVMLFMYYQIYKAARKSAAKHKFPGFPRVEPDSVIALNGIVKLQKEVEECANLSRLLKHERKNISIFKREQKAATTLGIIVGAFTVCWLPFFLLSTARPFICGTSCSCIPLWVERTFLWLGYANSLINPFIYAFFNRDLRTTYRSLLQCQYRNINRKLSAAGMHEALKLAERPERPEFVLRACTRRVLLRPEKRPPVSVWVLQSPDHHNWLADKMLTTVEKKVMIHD
# 5-hydroxytryptamine receptor 6 (Rattus norvegicus, UniProt P31388), sequence (P31388 whole entry): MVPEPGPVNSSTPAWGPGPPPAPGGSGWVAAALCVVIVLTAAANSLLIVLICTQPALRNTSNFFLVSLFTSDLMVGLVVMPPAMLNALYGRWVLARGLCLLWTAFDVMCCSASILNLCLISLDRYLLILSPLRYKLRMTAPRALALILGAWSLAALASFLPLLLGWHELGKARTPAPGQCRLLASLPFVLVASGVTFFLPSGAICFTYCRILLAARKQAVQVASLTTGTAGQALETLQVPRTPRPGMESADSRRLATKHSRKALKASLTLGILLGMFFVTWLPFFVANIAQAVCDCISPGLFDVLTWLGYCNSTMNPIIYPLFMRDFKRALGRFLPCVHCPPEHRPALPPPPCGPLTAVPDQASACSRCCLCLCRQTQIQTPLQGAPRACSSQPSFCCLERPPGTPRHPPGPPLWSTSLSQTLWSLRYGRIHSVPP
structure (smiles),measurement,setting,value
COc1ccc2c(c1)c(C1=CCNCC1)cn2S(=O)(=O)c1ccc2ncccc2c1,Ki,[1],0.014 µM
O=S(=O)(c1cc2ccccc2cn1)n1cc(C2=CCNCC2)c2ccccc21,Ki,[1],0.012 µM
COc1ccc2c(c1)c(C1CCNCC1)cn2S(=O)(=O)c1ccc2cccnc2c1,Ki,[1],0.03 µM
O=S(=O)(c1cnc2ccccc2c1)n1cc(C2=CCNCC2)c2ccc(Cl)cc21,Ki,[1],0.037 µM
O=S(=O)(c1cncc2ccccc12)n1cc(C2=CCNCC2)c2ccccc21,Ki,[1],0.005 µM
O=S(=O)(c1ccc2cccnc2c1)n1cc(C2=CCNCC2)c2ccc(Cl)cc21,Ki,[1],0.022 µM
O=S(=O)(c1ccc2cccnc2c1)n1cc(C2=CCNCC2)c2cc(Cl)ccc21,Ratio Ki,Homo sapiens [2],70
same,Ratio Ki,Homo sapiens [3],70
same,Ratio Ki,Homo sapiens [4],70
same,Ratio Ki,Homo sapiens [5],70
same,Ki,D(2) dopamine receptor,1.17 µM
same,Ki,[6],2.47 µM
same,Ki,[7],7.32 µM
same,Ki,[1],0.009 µM
same,Ki,[8],2.59 µM
Cc1c(C2=CCNCC2)c2ccccc2n1S(=O)(=O)c1ccc2cccnc2c1,Ki,[1],0.018 µM
CCCCN1CC=C(c2cn(S(=O)(=O)c3ccc4cccnc4c3)c3ccc(OC)cc23)CC1,Ki,[1],0.219 µM
COc1ccc2c(c1)c(C1=CCNCC1)cn2S(=O)(=O)c1cccc2ncccc12,Ratio Ki,Homo sapiens [2],70
same,Ratio Ki,Homo sapiens [3],70
same,Ratio Ki,Homo sapiens [4],70
same,Ratio Ki,Homo sapiens [5],70
same,Ki,D(2) dopamine receptor,0.302 µM
same,Ki,[6],2.94 µM
same,Ki,[7],2.35 µM
same,Ki,[1],0.004 µM
same,Ki,[8],1.55 µM
O=S(=O)(c1ccccc1)c1cnc2c(N3CCNCC3)cccc2c1 [INTEPIRDINE],Ki,[9],0.000234 µM
same,Activity,Rattus norvegicus [10],Active
same,minimal effective dose,Rattus norvegicus [11],3 mg/kg
same,Activity,Rattus norvegicus [12],Active
same,Activity,[13],Non-Toxic
same,Activity,Rattus norvegicus [14],Active
same,minimal effective dose,Rattus norvegicus [15],3 mg/kg
COc1ccc2c(c1)c(C1CCNCC1)cn2S(=O)(=O)c1cncc2ccccc12,Ki,[1],0.024 µM
Cc1c(C2=CCNCC2)c2ccccc2n1S(=O)(=O)c1cc2ccccc2cn1,Ki,[1],0.02 µM
O=S(=O)(c1ccc2ncccc2c1)n1cc(C2=CCNCC2)c2ccc(Cl)cc21,Ki,[1],0.112 µM
O=S(=O)(c1cncc2ccccc12)n1cc(C2=CCNCC2)c2cc(Cl)ccc21,Ki,[1],0.018 µM
CCCN1CC=C(c2cn(S(=O)(=O)c3ccc4cccnc4c3)c3ccc(OC)cc23)CC1,Ki,[1],0.247 µM
O=S(=O)(c1cc2ccccc2cn1)n1cc(C2=CCNCC2)c2ccc(Cl)cc21,Ki,[1],0.102 µM
COc1ccc2c(c1)c(C1=CCNCC1)cn2S(=O)(=O)c1cnc2ccccc2c1,Ki,[1],0.008 µM
O=S(=O)(c1ccc2cccnc2c1)n1cc(C2=CCNCC2)c2ccccc21,Ki,[1],0.007 µM
O=S(=O)(c1cnc2ccccc2c1)n1cc(C2=CCNCC2)c2cc(Cl)ccc21,Ki,[1],0.011 µM
COc1ccc2c(c1)c(C1=CCNCC1)cn2S(=O)(=O)c1cc2ccccc2cn1,Ki,[1],0.006 µM
COc1ccc2c(c1)c(C1=CCN(C)CC1)cn2S(=O)(=O)c1ccc2cccnc2c1,Ki,[1],0.082 µM
CSc1nn2c(C)cc(C)nc2c1S(=O)(=O)c1ccccc1,Ki,[16],0.0021 µM
O=S(=O)(c1cccc2ncccc12)n1cc(C2=CCNCC2)c2cc(Cl)ccc21,Ki,[1],0.011 µM
O=S(=O)(c1cnc2ccccc2c1)n1cc(C2=CCNCC2)c2ccccc21,Ki,[1],0.013 µM
O=S(=O)(c1ccc2ncccc2c1)n1cc(C2=CCNCC2)c2ccccc21,Ratio Ki,Homo sapiens [2],70
same,Ratio Ki,Homo sapiens [3],70
same,Ratio Ki,Homo sapiens [4],70
same,Ratio Ki,Homo sapiens [5],70
same,Ki,D(2) dopamine receptor,1.41 µM
same,Ki,[6],1.87 µM
same,Ki,[7],6.66 µM
same,Ki,[1],0.02 µM
same,Ki,[8],1.41 µM
